Experimental data as given in ChEMBL document CHEMBL2384906, “Biological activity, design, synthesis and structure activity relationship of some novel derivatives of curcumin containing sulfonamides” (Eur J Med Chem, 2013).
Values after ≈ are worked out from the molar mass of the structure shown.

Key:
[1] = tested on: Aspergillus niger; test: Antifungal activity against Aspergillus niger MTCC 1108 assessed as zone of inhibition at 20 uM after 48 hrs by disc diffusion method; format: functional; settings: MTCC 1108, 48 h, read-out: IZ
Method in brief: (§1)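 Spores from 4-day potato dextrose agar cultures, suspended in sterile water at 1.5 × 10⁵ CFU/mL. 0.2 mL was spread on potato dextrose agar. 5 mm filter-paper discs soaked with test compound were laid on the lawn. Incubation was 48 h at 28 °C, then the inhibition zone was measured in mm. Fluconazole was the positive control and acetone the negative control.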

[2] = tested on: Salmonella typhi; test: Antimicrobial activity against Salmonella typhi ATCC 23564 after 24 hrs by broth micro serial dilution method; format: functional, Salmonella enterica subsp. enterica serovar Typhi; settings: Salmonella enterica, ATCC 23564, 24 h
[3] = tested on: Aspergillus niger; test: Antifungal activity against Aspergillus niger MTCC 1108 after 48 hrs; format: functional; settings: MTCC 1108, 48 h
[4] = tested on: Trichoderma viride; test: Antifungal activity against Trichoderma viride MTCC 1107 after 48 hrs; format: functional; settings: MTCC 1107, 48 h
[5] = tested on: Aspergillus niger; test: Antifungal activity against Aspergillus niger MTCC 1108 assessed as zone of inhibition at 40 uM after 48 hrs by disc diffusion method; format: functional; settings: MTCC 1108, 48 h, read-out: IZ; method in brief: as §1
[6] = tested on: Pseudomonas aeruginosa; test: Antimicrobial activity against Pseudomonas aeruginosa ATCC 15499 assessed as diameter of inhibition zone at 20 uM after 24 hrs by Kirby -Baur disc diffusion method; format: functional; settings: ATCC 15499, 24 h, read-out: DIZ
Method in brief: (§2)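 Kirby-Bauer disc diffusion was used. Acetone stocks (160 µM) were serially doubled down to 80, 40 and 20 µM. 4 µL of each went onto 5 mm sterile paper discs, which were dried 30 min at 50 °C. Inoculum was 1.5 × 10⁸ CFU/mL diluted to 3 × 10² CFU/mL, and 50 µL was spread on Mueller-Hinton agar. After 24 h at 37 °C the inhibition-zone diameter was measured. Ciprofloxacin served as positive control.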

[7] = tested on: HeLa; test: Cytotoxicity against human HeLa cells after 24 hrs by MTT assay; format: functional, cell-based
Method in brief: (§3)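 The MTT assay seeded 5 × 10⁴ cells per well and grew them 24 h in RPMI 1640 with compound at 2.5–200 µM. Medium without cells was the blank and adriamycin the positive control. MTT was added for 4 h at 37 °C, formazan was solubilised, and absorbance was read at 570 nm. IC50 is the concentration that cuts viability 50% against untreated cells.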

[8] = tested on: Curvularia lunata; test: Antifungal activity against Curvularia lunata MTCC 581 assessed as zone of inhibition at 40 uM after 48 hrs by disc diffusion method; format: functional; settings: MTCC 581, 48 h, read-out: IZ; method in brief: as §1
[9] = tested on: Aspergillus flavus; test: Antifungal activity against Aspergillus flavus MTCC 1021 assessed as zone of inhibition at 40 uM after 48 hrs by disc diffusion method; format: functional; settings: MTCC 1021, 48 h, read-out: IZ; method in brief: as §1
[10] = tested on: QG-56; test: Cytotoxicity against human QG56 cells after 24 hrs by MTT assay; format: functional, cell-based; method in brief: as §3
[11] = tested on: Pseudomonas aeruginosa; test: Antimicrobial activity against Pseudomonas aeruginosa ATCC 15499 after 24 hrs by broth micro serial dilution method; format: functional; settings: ATCC 15499, 24 h
Method in brief: (§4)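 This was broth microdilution in autoclaved Mueller-Hinton broth. 150 µL of compound per well was serially diluted […], and 50 µL of test organism was added. Plates were incubated 24 h at 37 °C and optical density was read.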

[12] = tested on: Trichoderma viride; test: Antifungal activity against Trichoderma viride MTCC 1107 assessed as zone of inhibition at 80 uM after 48 hrs by disc diffusion method; format: functional; settings: MTCC 1107, 48 h, read-out: IZ; method in brief: as §1
[13] = tested on: Curvularia lunata; test: Antifungal activity against Curvularia lunata MTCC 581 assessed as zone of inhibition at 80 uM after 48 hrs by disc diffusion method; format: functional; settings: MTCC 581, 48 h, read-out: IZ; method in brief: as §1
[14] = tested on: Salmonella typhi; test: Antimicrobial activity against Salmonella typhi ATCC 23564 assessed as diameter of inhibition zone at 20 uM after 24 hrs by Kirby -Baur disc diffusion method; format: functional, Salmonella enterica subsp. enterica serovar Typhi; settings: Salmonella enterica, ATCC 23564, 24 h; read-out: DIZ
[15] = tested on: Trichoderma viride; test: Antifungal activity against Trichoderma viride MTCC 1107 assessed as zone of inhibition at 20 uM after 48 hrs by disc diffusion method; format: functional; settings: MTCC 1107, 48 h, read-out: IZ; method in brief: as §1
[16] = tested on: Aspergillus flavus; test: Antifungal activity against Aspergillus flavus MTCC 1021 assessed as zone of inhibition at 80 uM after 48 hrs by disc diffusion method; format: functional; settings: MTCC 1021, 48 h, read-out: IZ; method in brief: as §1
[17] = tested on: HepG2; test: Cytotoxicity against human HepG2 cells after 24 hrs by MTT assay; format: functional, cell-based; method in brief: as §3
[18] = tested on: Staphylococcus aureus; test: Antimicrobial activity against Staphylococcus aureus ATCC 11632 assessed as diameter of inhibition zone at 20 uM after 24 hrs by Kirby -Baur disc diffusion method; format: functional; settings: ATCC 11632, 24 h, read-out: DIZ; method in brief: as §2
[19] = tested on: Bacillus cereus; test: Antimicrobial activity against Bacillus cereus MTCC 7350 after 24 hrs by broth micro serial dilution method; format: functional; settings: MTCC 7350, 24 h; method in brief: as §4
[20] = tested on: Mus musculus; test: Antiinflammatory activity in mouse assessed as inhibition of carrageenan-induced increase in paw volume at 200 mg/kg administered 1 hr prior to carrageenan challenge measured after 3 hrs relative to control; format: functional
Method in brief: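 Mice were fasted 2 h and placed in groups of five. Controls received saline i.p. Phenylbutazone was given at 100 mg/kg i.p., curcumin at 200 mg/kg i.p., and derivatives at 200 mg/kg. After 1 h, 0.1 mL of 1% carrageenan in saline was injected subplantar into the right hind paw. Paw volume was followed by plethysmometer for 3 h, and % inhibition was calculated as (Vc − Vt)/Vc × 100.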

[21] = tested on: Salmonella typhi; test: Antimicrobial activity against Salmonella typhi ATCC 23564 assessed as diameter of inhibition zone at 40 uM after 24 hrs by Kirby -Baur disc diffusion method; format: functional, Salmonella enterica subsp. enterica serovar Typhi; settings: Salmonella enterica, ATCC 23564, 24 h; read-out: DIZ
[22] = tested on: Aspergillus flavus; test: Antifungal activity against Aspergillus flavus MTCC 1021 assessed as zone of inhibition at 20 uM after 48 hrs by disc diffusion method; format: functional; settings: MTCC 1021, 48 h, read-out: IZ; method in brief: as §1
[23] = tested on: Staphylococcus aureus; test: Antimicrobial activity against Staphylococcus aureus ATCC 11632 after 24 hrs by broth micro serial dilution method; format: functional; settings: ATCC 11632, 24 h; method in brief: as §4
[24] = tested on: HCT-116; test: Cytotoxicity against human HCT116 cells after 24 hrs by MTT assay; format: functional, cell-based; method in brief: as §3
[25] = tested on: Escherichia coli; test: Antimicrobial activity against Escherichia coli ATCC 35218 assessed as diameter of inhibition zone at 40 uM after 24 hrs by Kirby -Baur disc diffusion method; format: functional; settings: ATCC 35218, 24 h, read-out: DIZ; method in brief: as §2
[26] = tested on: Curvularia lunata; test: Antifungal activity against Curvularia lunata MTCC 581 after 48 hrs; format: functional; settings: MTCC 581, 48 h
[27] = tested on: Aspergillus flavus; test: Antifungal activity against Aspergillus flavus MTCC 1021 after 48 hrs; format: functional; settings: MTCC 1021, 48 h
[28] = tested on: Escherichia coli; test: Antimicrobial activity against Escherichia coli ATCC 35218 assessed as diameter of inhibition zone at 80 uM after 24 hrs by Kirby -Baur disc diffusion method; format: functional; settings: ATCC 35218, 24 h, read-out: DIZ; method in brief: as §2
[29] = tested on: Curvularia lunata; test: Antifungal activity against Curvularia lunata MTCC 581 assessed as zone of inhibition at 20 uM after 48 hrs by disc diffusion method; format: functional; settings: MTCC 581, 48 h, read-out: IZ; method in brief: as §1
[30] = tested on: Staphylococcus aureus; test: Antimicrobial activity against Staphylococcus aureus ATCC 11632 assessed as diameter of inhibition zone at 80 uM after 24 hrs by Kirby -Baur disc diffusion method; format: functional; settings: ATCC 11632, 24 h, read-out: DIZ; method in brief: as §2
[31] = tested on: Aspergillus niger; test: Antifungal activity against Aspergillus niger MTCC 1108 assessed as zone of inhibition at 80 uM after 48 hrs by disc diffusion method; format: functional; settings: MTCC 1108, 48 h, read-out: IZ; method in brief: as §1
[32] = tested on: Escherichia coli; test: Antimicrobial activity against Escherichia coli ATCC 35218 after 24 hrs by broth micro serial dilution method; format: functional; settings: ATCC 35218, 24 h; method in brief: as §4
[33] = tested on: Escherichia coli; test: Antimicrobial activity against Escherichia coli ATCC 35218 assessed as diameter of inhibition zone at 20 uM after 24 hrs by Kirby -Baur disc diffusion method; format: functional; settings: ATCC 35218, 24 h, read-out: DIZ; method in brief: as §2
[34] = tested on: Bacillus cereus; test: Antimicrobial activity against Bacillus cereus MTCC 7350 assessed as diameter of inhibition zone at 80 uM after 24 hrs by Kirby -Baur disc diffusion method; format: functional; settings: MTCC 7350, 24 h, read-out: DIZ; method in brief: as §2
[35] = tested on: Pseudomonas aeruginosa; test: Antimicrobial activity against Pseudomonas aeruginosa ATCC 15499 assessed as diameter of inhibition zone at 40 uM after 24 hrs by Kirby -Baur disc diffusion method; format: functional; settings: ATCC 15499, 24 h, read-out: DIZ; method in brief: as §2
[36] = tested on: Trichoderma viride; test: Antifungal activity against Trichoderma viride MTCC 1107 assessed as zone of inhibition at 40 uM after 48 hrs by disc diffusion method; format: functional; settings: MTCC 1107, 48 h, read-out: IZ; method in brief: as §1
[37] = tested on: Bacillus cereus; test: Antimicrobial activity against Bacillus cereus MTCC 7350 assessed as diameter of inhibition zone at 20 uM after 24 hrs by Kirby -Baur disc diffusion method; format: functional; settings: MTCC 7350, 24 h, read-out: DIZ; method in brief: as §2
[38] = tested on: Staphylococcus aureus; test: Antimicrobial activity against Staphylococcus aureus ATCC 11632 assessed as diameter of inhibition zone at 40 uM after 24 hrs by Kirby -Baur disc diffusion method; format: functional; settings: ATCC 11632, 24 h, read-out: DIZ; method in brief: as §2
[39] = tested on: Salmonella typhi; test: Antimicrobial activity against Salmonella typhi ATCC 23564 assessed as diameter of inhibition zone at 80 uM after 24 hrs by Kirby -Baur disc diffusion method; format: functional, Salmonella enterica subsp. enterica serovar Typhi; settings: Salmonella enterica, ATCC 23564, 24 h; read-out: DIZ
[40] = tested on: Pseudomonas aeruginosa; test: Antimicrobial activity against Pseudomonas aeruginosa ATCC 15499 assessed as diameter of inhibition zone at 80 uM after 24 hrs by Kirby -Baur disc diffusion method; format: functional; settings: ATCC 15499, 24 h, read-out: DIZ; method in brief: as §2
[41] = tested on: Bacillus cereus; test: Antimicrobial activity against Bacillus cereus MTCC 7350 assessed as diameter of inhibition zone at 40 uM after 24 hrs by Kirby -Baur disc diffusion method; format: functional; settings: MTCC 7350, 24 h, read-out: DIZ; method in brief: as §2

COc1cc(/C=C/C(CC(/C=C/c2ccc(O)c(OC)c2)=N/c2ccc(S(=O)(=O)Nc3nc(C)cc(C)n3)cc2)=N\c2ccc(S(=O)(=O)Nc3nc(C)cc(C)n3)cc2)ccc1O
zone of inhibition at 20 µM [1]: 8 mm
MIC [2]: 40 µM (≈ 35.6 µg/mL)
MIC [3]: 40 µM (≈ 35.6 µg/mL)
MIC [4]: 20 µM (≈ 17.8 µg/mL)
zone of inhibition at 40 µM [5]: 12 mm
zone of inhibition at 20 µM [6]: 14 mm
IC50 [7]: 25 µM
zone of inhibition at 40 µM [8]: 16 mm
zone of inhibition at 40 µM [9]: 11 mm
IC50 [10]: 50 µM
MIC [11]: 40 µM (≈ 35.6 µg/mL)
zone of inhibition at 80 µM [12]: 22 mm
zone of inhibition at 80 µM [13]: 19 mm
zone of inhibition at 20 µM [14]: 17 mm
zone of inhibition at 20 µM [15]: 18 mm
zone of inhibition at 80 µM [16]: 12 mm
IC50 [17]: 50 µM
zone of inhibition at 20 µM [18]: 13 mm
MIC [19]: 40 µM (≈ 35.6 µg/mL)
inhibition in vivo at 200 mg/kg [20]: 40.3%
zone of inhibition at 40 µM [21]: 21 mm
zone of inhibition at 20 µM [22]: 10 mm
MIC [23]: 40 µM (≈ 35.6 µg/mL)
IC50 [24]: 25 µM
zone of inhibition at 40 µM [25]: 19 mm
MIC [26]: 20 µM (≈ 17.8 µg/mL)
MIC [27]: 80 µM (≈ 71.1 µg/mL)
zone of inhibition at 80 µM [28]: 23 mm
zone of inhibition at 20 µM [29]: 12 mm
zone of inhibition at 80 µM [30]: 23 mm
zone of inhibition at 80 µM [31]: 14 mm
MIC [32]: 20 µM (≈ 17.8 µg/mL)
zone of inhibition at 20 µM [33]: 17 mm
zone of inhibition at 80 µM [34]: 21 mm
zone of inhibition at 40 µM [35]: 18 mm
zone of inhibition at 40 µM [36]: 19 mm
zone of inhibition at 20 µM [37]: 11 mm
zone of inhibition at 40 µM [38]: 18 mm
zone of inhibition at 80 µM [39]: 24 mm
zone of inhibition at 80 µM [40]: 23 mm
zone of inhibition at 40 µM [41]: 18 mm
